An excerpt weighted towards active compounds, which were near 2.5% of everything screened.
HTR2A ag: mouse Htr2a agonists via beta-arrestin recruitment, primary screen, cell-based, luminescence; activation, % at 7.6 µM; actives 0.66% (n = 360,000); CHO-K1 mHTR2A beta-arrestin complementation; percent of 30 µM serotonin response; 5-hydroxytryptamine receptor 2A (Mus musculus), P35363; AID 624169, 2012;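 active = activation above a run cutoff, the mean activation of all tested compounds plus 3 SD, cut at about 14% in these data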;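 also: 0% = plate median of compound wells and 100% = 30 µM serotonin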
Target sequence (P35363 whole entry, looked up): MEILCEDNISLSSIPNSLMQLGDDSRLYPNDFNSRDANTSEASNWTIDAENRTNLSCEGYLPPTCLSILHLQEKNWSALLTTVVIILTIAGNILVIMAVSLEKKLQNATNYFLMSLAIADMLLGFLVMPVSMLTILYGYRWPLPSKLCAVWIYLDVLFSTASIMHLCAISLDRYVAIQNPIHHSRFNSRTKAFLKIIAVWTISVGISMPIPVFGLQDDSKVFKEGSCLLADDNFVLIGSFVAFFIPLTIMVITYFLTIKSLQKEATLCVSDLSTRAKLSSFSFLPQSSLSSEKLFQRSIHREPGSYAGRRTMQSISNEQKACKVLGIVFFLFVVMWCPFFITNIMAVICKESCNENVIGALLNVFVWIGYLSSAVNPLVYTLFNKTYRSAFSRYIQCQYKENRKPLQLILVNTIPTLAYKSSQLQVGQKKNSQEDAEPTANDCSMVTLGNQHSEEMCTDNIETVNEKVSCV
VIM-2 inh: VIM-2 metallo-beta-lactamase inhibitors, primary screen, biochemical, epi-absorbance readout, Pseudomonas aeruginosa enzyme. inhibition, % at 5.6 µM. actives 0.89% (n = 290,000). purified VIM-2, nitrocefin hydrolysis, epi-absorbance fluorescence;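 active = inhibition above the mean of all tested compounds plus 3 SD, cutoff set per screening run, cut at about 7.5% in these data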;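 also: red hydrolysis product quenches plate fluorescence so inhibitors raise well fluorescence; 0% = enzyme with DMSO and 100% = DMSO without enzyme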
dFosB act: activators of delta FosB homodimer, primary screen, biochemical, fluorescence polarization, TAMRA-CDK5 oligo, single point; purified delta FosB; percent of positive-control signal above neutral wells; activation, % at 25 µM; actives 0.99% (n = 340,000); Protein FosB (Mus musculus), P13346;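 active = mean activation above about 17%, with every replicate also reaching it, limit read from the data, passing the limit was not always enough; inconclusive = only one of the two conditions met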
IMP-1 inhibitor: IMP-1 metallo-beta-lactamase inhibitors, primary screen, biochemical, epi-absorbance readout, Pseudomonas aeruginosa enzyme; metallo-beta-lactamase IMP-1 (Pseudomonas aeruginosa); purified IMP-1, nitrocefin hydrolysis, epi-absorbance fluorescence; inhibition, % at 5.6 µM; actives 0.45% (n = 290,000); AID 1556, 2009;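 active = inhibition above the mean plus 3 SD of all compounds in the same screening run, cut at about 4.5% in these data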;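 also: 0% = IMP-1 with DMSO and 100% = DMSO wells lacking enzyme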
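System: purified IMP-1 / Input: IMP-1 dispensed at 0.2 nM / Medium: 50 mM HEPES pH 7.1, 50 µM ZnSO4, 0.05% Brij 35 / Timing: 15 min enzyme–compound preincubation, then 25 min nitrocefin reaction, 25 °C / Technique: plate fluorescence quenching by hydrolysis product, ex 480/em 530 nm / Repeats: singlicate testing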
Active calls of the source: *.

`CC(C)(C)OC(=O)C[C@@H]1C/C=C\C[C@H](CC(=O)NCCO)C(=O)N2CCC[C@H]2COC1=O` gave HTR2A ag -7 and dFosB act -1.
COc1ccc([N+](=O)[O-])cc1N(CC(O)CN1C(=O)NC(C)(C)C1=O)S(=O)(=O)c1ccc(C)cc1 (stereo not drawn) was read as HTR2A ag -2.
For Cc1cc([N+](=O)[O-])nn1Cc1ccc(C(=O)N/N=C/c2ccc(N(C)C)cc2)cc1 the results were HTR2A ag 1, VIM-2 inh -1, dFosB act 6 and IMP-1 inhibitor -2.
Screening CC(C)(C)C(=O)NC(=S)Nc1ccc(Cc2ccncc2)cc1 returned HTR2A ag 0, VIM-2 inh 2, dFosB act -5 and IMP-1 inhibitor 7.7*.
CCCc1nc(SCc2cccnc2)c2c(=O)n(C)c(=O)n(C)c2n1 was read as HTR2A ag 6, VIM-2 inh 10*, dFosB act -14 and IMP-1 inhibitor -5.
CCOC(=O)[C@]12CCC=C1N(Cc1ccc3c(c1)OCO3)C(=O)[C@H](CC(=O)N1CCSCC1)C2 was read as HTR2A ag 2.
N=c1c(C(=O)NCC2CCCO2)cc2c(=O)n3ccccc3nc2n1Cc1ccc(F)cc1 (stereo not drawn) was read as HTR2A ag -6, VIM-2 inh 9.7*, dFosB act -2 and IMP-1 inhibitor 0.
NNc1ccc2nncn2n1 was read as HTR2A ag 1, VIM-2 inh -2, dFosB act 9 and IMP-1 inhibitor -3.
`CC(=O)Nc1ccc2c(CSc3nncs3)cc(=O)oc2c1` gave HTR2A ag -2, VIM-2 inh 3, dFosB act -18 and IMP-1 inhibitor 5.4*.
`NC(=O)[C@@H]1CCCNc2c(I)cc([N+](=O)[O-])cc2C(=O)N[C@@H](CCCN=C(N)N)C(=O)N[C@@H](CCCN=C(N)N)C(=O)N1` gave VIM-2 inh 0 and IMP-1 inhibitor 12*.
For CC(C)Nc1ccc(Nc2ccnc3cc4ccccc4cc23)cc1 the results were HTR2A ag -14, VIM-2 inh 1, dFosB act 68* and IMP-1 inhibitor -2.
Screening O=C(Oc1ccc[nH]c1=O)c1ccccc1 returned HTR2A ag 2.
For CCN(CC)CCNC(=O)CSc1c2c(nc3cc(Cl)ccc13)CCCC2 the results were HTR2A ag -4, VIM-2 inh 8.4*, dFosB act -5 and IMP-1 inhibitor -1.
Screening COc1ccc(/C=C/C(=O)OCC(=O)c2ccc(S(=O)(=O)N3CCCCC3)cc2)cc1OC returned HTR2A ag -1 and dFosB act 84*.
Cc1csc2nc(SCC(=O)Nc3ccccc3F)[nH]c(=O)c12 was read as HTR2A ag 3, VIM-2 inh -1, dFosB act 24* and IMP-1 inhibitor -2.
Cc1c(OCC(=O)N[C@@H](Cc2ccccc2)C(=O)O)ccc2c3c(c(=O)oc12)CCC3 was read as HTR2A ag 1, VIM-2 inh 12*, dFosB act -15 and IMP-1 inhibitor 1.
For Cn1c(=O)c2ncn(CC(=O)Nc3cccc(-c4nc5ccccc5s4)c3)c2n(C)c1=O the results were HTR2A ag 3, VIM-2 inh -1, dFosB act 78* and IMP-1 inhibitor 0.
Screening COc1cc2c(cc1NC(=O)CCC(=O)O)oc1ccccc12 returned HTR2A ag 9, VIM-2 inh 2, dFosB act 3 and IMP-1 inhibitor 1.
O=C(OCC(=O)c1ccc[nH]1)c1cncc(Br)c1 was read as HTR2A ag 15* and dFosB act -5.
`CCCc1cc(=O)oc2cc(OCC(=O)NCCc3c[nH]c4ccccc34)ccc12` gave HTR2A ag 3, VIM-2 inh 2, dFosB act -6 and IMP-1 inhibitor -3.
COc1ccc(Nc2c3c(nc4ccc(C)cc24)CCC3)cc1 was read as HTR2A ag -6, VIM-2 inh 9.1*, dFosB act 5 and IMP-1 inhibitor -3.
CC(Oc1cc2oc(=O)c3c(c2cc1Cl)CCC3)C(=O)NCCCN1CCCC1=O (stereo not drawn) was read as HTR2A ag -3, VIM-2 inh 9.1*, dFosB act -9 and IMP-1 inhibitor -5.

Source: PubChem (several laboratories)
